KCNQ1 block = inhibitors of human KCNQ1 potassium channel. P51787. actives 1.3% (n = 310,000). CHO-K1 KCNQ1, FluxOR thallium flux fluorescence; stronger effect = higher value. B-score at 10 µM;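 active means compounds whose thallium flux B-score, printed positive for inhibition, exceeds three library SD while starting fluorescence stays within three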;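 further: channel opened by potassium depolarization with thallium stimulus after 20 min compound exposure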
KCNK3 block = human KCNK3 channel inhibition, primary screen. actives 0.84% (n = 340,000). AID 602410. CHO-KCNK3 thallium flux, FluxOR fluorescence; stronger effect = lower value. B-score at 10 µM;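 active means B-score under library mean minus 4 SD, starting fluorescence ratio at most library mean plus 5 SD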;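 further: more negative B-score means stronger inhibition of thallium flux through KCNK3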
hERG protect = shields human hERG channel from block by proarrhythmic agents; Q12809; CHO-hERG, FluxOR thallium flux, dofetilide IC70 present; activation (rescue from dofetilide block), less the hit threshold, % at 10 µM; actives 0.51% (n = 310,000); AID 1511;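 active means activation above the mean of controls blocked by dofetilide plus 5 SD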;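 further: thallium influx through hERG after potassium depolarization seen as dye fluorescence rise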
Kir21 block = blocks the mouse Kir2.1 inward-rectifier potassium channel | B-score at 10 µM | HEK293-Kir2.1, FluxOR thallium flux fluorescence; stronger effect = lower value | P35561 | actives 0.85% (n = 310,000);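 active means fluorescence ratio B-score at or below minus 3 SD of library scores, with starting-brightness B-score within 2 SD, cut at about -4.2 in these data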;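 further: channel flux triggered by added potassium and thallium sulfate stimulus; B-score of peak minus minimum fluorescence over baseline after thallium stimulus; more negative B-score means stronger Kir2.1 block with less thallium influx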
Target sequence (P35561 whole entry, looked up): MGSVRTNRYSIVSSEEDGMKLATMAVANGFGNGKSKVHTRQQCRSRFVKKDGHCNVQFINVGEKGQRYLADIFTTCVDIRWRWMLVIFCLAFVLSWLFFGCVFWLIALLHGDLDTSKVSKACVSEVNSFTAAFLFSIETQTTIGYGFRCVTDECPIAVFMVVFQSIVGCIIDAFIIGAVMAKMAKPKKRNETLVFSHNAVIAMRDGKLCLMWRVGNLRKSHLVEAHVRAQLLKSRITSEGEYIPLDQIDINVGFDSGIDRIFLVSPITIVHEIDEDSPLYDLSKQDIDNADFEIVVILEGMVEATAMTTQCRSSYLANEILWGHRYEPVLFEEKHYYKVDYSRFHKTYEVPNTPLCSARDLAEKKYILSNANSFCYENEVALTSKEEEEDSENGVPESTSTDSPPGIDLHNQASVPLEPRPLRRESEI
KCNQ1 act = potentiates or activates the human KCNQ1 potassium channel; P51787; CHO-K1 KCNQ1, thallium flux FluxOR fluorescence; stronger effect = higher value; B-score at 10 µM; actives 0.35% (n = 310,000); AID 2648;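 active means fluorescence ratio B-score, a plate-corrected score, at least three library SD, with initial intensity B-score within 5 SD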
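Assay system: CHO-K1 cells stably expressing KCNQ1. Medium: assay buffer for compound exposure, DMSO matched across wells. Timing: 37 °C overnight plating, 90-min dark dye load, 20-min compound pretreatment. Signal: kinetic FluxOR fluorescence, 10 s baseline plus 110 s post-stimulus.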
KCNK9 block = inhibitors of human KCNK9 two-pore domain potassium channel; AID 488922; Q9NPC2; actives 1.2% (n = 310,000); HEK293 KCNK9, FluxOR thallium flux fluorescence; stronger effect = lower value; B-score at 10 µM;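 active means ratio B-score over 3 SD below the library mean, with starting fluorescence within 5 SD of its mean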;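 further: negative B-score means less thallium flux so channel inhibition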
A number is an active result. Compounds with a hit are over-represented: about 3.7% of the library has one in this group of screens.

Screening O=C(NCc1ccccc1)c1ccc2c(=O)[nH]c3c(C(=O)NCC4CCCO4)sc(=S)n3c2c1 (centres undefined) returned KCNQ1 block 8, KCNK3 block inactive, hERG protect inactive, Kir21 block inactive, KCNQ1 act inactive and KCNK9 block inactive.
Screening CCOC(=O)c1cc2ccc3ccccc3c2oc1=O returned KCNQ1 block inactive, KCNK3 block inactive, hERG protect inactive, Kir21 block inactive, KCNQ1 act inactive and KCNK9 block inactive.
For COc1ccc(-c2cn(-c3ccc(OC)cc3)c3[n+]2-c2ccccc2CC3)cc1 the results were KCNQ1 block 6, KCNK3 block inactive, hERG protect inactive, Kir21 block inactive, KCNQ1 act inactive and KCNK9 block inactive.
Cc1cc(C)c(S(=O)(=O)N2CCN(c3ccc([N+](=O)[O-])c(NCc4ccco4)c3)CC2)c(C)c1 was read as KCNQ1 block inactive, KCNK3 block inactive, hERG protect 4.7, Kir21 block inactive, KCNQ1 act inactive and KCNK9 block inactive.
For Nc1ccccc1Sc1ccc(C(=O)c2ccccc2C(=O)O)cc1[N+](=O)[O-] the results were KCNQ1 block inactive, KCNK3 block inactive, hERG protect inactive, Kir21 block inactive, KCNQ1 act inactive and KCNK9 block inactive.
CC(C)(C)CN1CCN(Cc2cccnc2)CC1CCO (centres undefined) was read as KCNQ1 block inactive, KCNK3 block inactive, hERG protect inactive, Kir21 block inactive, KCNQ1 act inactive and KCNK9 block inactive.
Nc1ncnc2c1ncn2C1OC(C(=O)NC2CC2)C(O)C1O (centres undefined) was read as KCNK3 block inactive.
`Cc1cccc(N2CCN(C(=O)Cn3sc4nc(C)cc(C)c4c3=O)CC2C)c1` (centres undefined) gave KCNQ1 block inactive, KCNK3 block inactive, hERG protect inactive, Kir21 block inactive, KCNQ1 act 14 and KCNK9 block inactive.
`COCCCNC(=S)NNC(=S)Nc1cccc(Cl)c1` gave KCNQ1 block 6, KCNK3 block inactive, hERG protect inactive, Kir21 block inactive, KCNQ1 act inactive and KCNK9 block inactive.
For CCn1cc(CCC(=O)NCc2ccccc2OC)c2ccccc21 the results were KCNQ1 block inactive, KCNK3 block inactive, hERG protect inactive, Kir21 block -6.67, KCNQ1 act inactive and KCNK9 block inactive.
Screening O=c1c2ccccc2[nH]c(=S)n1C1CCCCC1 returned KCNQ1 block inactive, KCNK3 block inactive, hERG protect 9.3, Kir21 block inactive, KCNQ1 act 9 and KCNK9 block inactive.
COc1ccc(-n2ccnc(SCC(=O)NCc3ccccc3Cl)c2=O)cc1 was read as KCNQ1 block inactive, KCNK3 block inactive, hERG protect inactive, Kir21 block inactive, KCNQ1 act inactive and KCNK9 block inactive.
CC(=O)c1csc(COc2ccc(Cl)cc2)n1 was read as KCNQ1 block inactive, KCNK3 block inactive, hERG protect inactive, Kir21 block inactive, KCNQ1 act inactive and KCNK9 block inactive.
`CC(NC(=S)NC(=O)c1ccccc1Br)c1ccccc1` (centres undefined) gave KCNQ1 block inactive, KCNK3 block inactive, hERG protect inactive, Kir21 block inactive, KCNQ1 act 8 and KCNK9 block inactive.
Screening CN(CCNC(=O)c1ccc(CS(=O)(=O)c2ccc(Br)cc2)o1)CCc1ccccc1 returned KCNQ1 block inactive, KCNK3 block inactive, hERG protect inactive, Kir21 block -4.89, KCNQ1 act inactive and KCNK9 block inactive.
For CCCCn1c(N)c(N(CC(C)C)C(=O)C2CC(=O)N(c3ccc(C)cc3)C2)c(=O)[nH]c1=O (centres undefined) the results were KCNQ1 block inactive, KCNK3 block inactive, hERG protect inactive, Kir21 block inactive, KCNQ1 act inactive and KCNK9 block inactive.
Screening COc1ccc(CCNc2nc(N3CCOCC3)nc(N3CCOCC3)n2)cc1OC returned KCNQ1 block inactive, KCNK3 block inactive, hERG protect inactive, Kir21 block inactive, KCNQ1 act inactive and KCNK9 block inactive.
CSc1nnc(-c2cc(-c3ccc(C)cc3)nc3ccccc23)o1 was read as KCNQ1 block inactive, KCNK3 block inactive, hERG protect inactive, Kir21 block inactive, KCNQ1 act inactive and KCNK9 block -7.43.
For Cc1ccc(NC(=O)C(=O)NNC(=O)c2ccccc2C)cc1Cl the results were KCNQ1 block inactive, KCNK3 block inactive, hERG protect 45.6, Kir21 block inactive, KCNQ1 act 41 and KCNK9 block inactive.
`COC(=O)C1CN(S(=O)(=O)c2ccccc2)CCN1S(=O)(=O)c1ccccc1` (centres undefined) gave KCNQ1 block inactive, KCNK3 block inactive, hERG protect inactive, Kir21 block inactive, KCNQ1 act inactive and KCNK9 block -7.3.
O=C(CCl)N1CCN2C(=O)c3ccccc3C12c1ccc(Cl)cc1 (centres undefined) was read as KCNQ1 block inactive, KCNK3 block inactive, hERG protect inactive, Kir21 block -4.6, KCNQ1 act inactive and KCNK9 block inactive.
`COCCN(C(=O)CSc1nnc(-c2ccccc2F)n1C)c1c(N)n(Cc2ccccc2)c(=O)[nH]c1=O` gave KCNQ1 block inactive, KCNK3 block inactive, hERG protect inactive, Kir21 block inactive, KCNQ1 act inactive and KCNK9 block inactive.
For CCNC(=S)NNC(=O)c1cc(-c2cccc(OC)c2)nc2ccccc12 the results were KCNQ1 block 6, KCNK3 block inactive, hERG protect inactive, Kir21 block inactive, KCNQ1 act inactive and KCNK9 block inactive.
For Cc1onc(-c2ccccc2)c1C(=O)NC(=S)Nc1sc2c(c1C#N)CCC(C)C2 (centres undefined) the results were KCNQ1 block inactive, KCNK3 block inactive, hERG protect 15, Kir21 block inactive, KCNQ1 act 21 and KCNK9 block inactive.
Screening Cc1ccc(NC(=S)N2CCC(NC(=O)c3ccc(F)cc3)CC2)cc1 returned KCNQ1 block inactive, KCNK3 block inactive, hERG protect inactive, Kir21 block inactive, KCNQ1 act inactive and KCNK9 block inactive.
For COc1ccc(C)cc1NC(=O)CN1CCN(S(=O)(=O)c2ccc3ccccc3c2)CC1 the results were KCNK3 block inactive.
For CCN1C(=O)C2(C(C(=O)c3cc4ccccc4o3)=C(O)C(=O)N2CCCN2CCOCC2)c2ccccc21 (centres undefined) the results were KCNQ1 block inactive, KCNK3 block inactive, hERG protect inactive, Kir21 block inactive, KCNQ1 act inactive and KCNK9 block inactive.
Screening CS(=O)(=O)N(Cc1ccccc1)c1ccc(C(=O)Nc2ccc(C(N)=O)cc2)cc1 returned KCNQ1 block inactive, KCNK3 block inactive, hERG protect 45.5, Kir21 block inactive, KCNQ1 act inactive and KCNK9 block inactive.
`NC(=O)C1CCN(C(=O)c2ccc(-c3ccccc3Cl)o2)CC1` gave KCNK3 block inactive.
For CCc1cc(OCCCCNCc2ccccc2)ccc1Cl the results were KCNQ1 block inactive, KCNK3 block inactive, hERG protect inactive, Kir21 block -11, KCNQ1 act inactive and KCNK9 block inactive.
For C/C(N)=C(/C#N)C(=O)COC(=O)c1ccccc1C(=O)c1ccc(C)cc1 the results were KCNQ1 block inactive, KCNK3 block inactive, hERG protect inactive, Kir21 block -5.1, KCNQ1 act inactive and KCNK9 block inactive.
`O=C(N/N=C/c1cccc(Cl)c1)C1CCCC1` gave KCNQ1 block inactive, KCNK3 block inactive, hERG protect inactive, Kir21 block inactive, KCNQ1 act inactive and KCNK9 block inactive.
